Source: PubChem BioAssay
Calls of active or inactive are those of the source.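 The calls were made as follows, unless noted: active = inhibition at or above 50% at 10 µM; inactive = inhibition below 50%.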

What was measured:
[1] = inhibitors of TNFa-induced NFkB p65 translocation, primary screen, imaging, HUVEC, MLSMR starter and 10KST1 sets (AID 438;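 active = inhibition above 20% together with a positive visual image hit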;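 also: compound added about 3h40 before a 20 min TNFalpha stimulation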;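 as to inhibition: signal is the nuclear over cytoplasmic p65 intensity ratio per well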); conditions: HUVEC TNFa-induced p65 nuclear translocation; cell count: measured here: nuclei count (cytotoxicity indicator), at 2.08 µM; inhibition: at 2 µM, stronger effect = higher value, 0% TNFa-plus-vehicle, 100% no-TNFa wells
[2] = reduction of polyQ htt aggregates in cells – imaging, exon1htt(103Q)mCFP cells, high-content imaging, primary screen (AID 483;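 active = visual image review flags a hit and inhibition of aggregation exceeds 20%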;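 also: compound exposure lasted 3 days before fixation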;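 as to nuclei count: percent of the per-plate median nuclei count of sample wells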); conditions: exon1htt(103Q)mCFP cell line, aggregate imaging, at 2 µM; inhibition of aggregation: stronger effect = higher value; nuclei count: measured here: cell count, toxicity
[3] = endothelial E-selectin expression blockers – imaging, HUVEC, immunofluorescence, MLSMR starter and 10KST1 sets, primary screen (AID 487;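 active = visually confirmed hit in the image check and inhibition above 20%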;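 as to inhibition: signal is fraction of cell area covered by stained E-selectin grains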;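 as to nuclei count: 100% = median nuclei count of all wells on the same plate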); conditions: HUVEC TNFalpha-induced E-selectin immunofluorescence imaging, at 2 µM; inhibition: stronger effect = higher value; nuclei count: measured here: cell number, toxicity
[4] = molecular target: Voltage-gated potassium channel subunit beta-2 (Rattus norvegicus) (UniProt P62483); test: inhibitors of rat Kvbeta2 reductase activity – biochemical, NADPH fluorescence, primary screen (AID 622;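 active = fluorescence slope higher than the sample average by over 3 SD, cut at about -0.22 in these data, passing the limit was not always enough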;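 also: slope of raw intensity against log time taken from 70 to 1610 s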); conditions: recombinant KvBeta, 4-cyanobenzaldehyde reduction, at 10 µM, stronger effect = higher value
Voltage-gated potassium channel subunit beta-2 (Rattus norvegicus), sequence (P62483 whole entry, looked up): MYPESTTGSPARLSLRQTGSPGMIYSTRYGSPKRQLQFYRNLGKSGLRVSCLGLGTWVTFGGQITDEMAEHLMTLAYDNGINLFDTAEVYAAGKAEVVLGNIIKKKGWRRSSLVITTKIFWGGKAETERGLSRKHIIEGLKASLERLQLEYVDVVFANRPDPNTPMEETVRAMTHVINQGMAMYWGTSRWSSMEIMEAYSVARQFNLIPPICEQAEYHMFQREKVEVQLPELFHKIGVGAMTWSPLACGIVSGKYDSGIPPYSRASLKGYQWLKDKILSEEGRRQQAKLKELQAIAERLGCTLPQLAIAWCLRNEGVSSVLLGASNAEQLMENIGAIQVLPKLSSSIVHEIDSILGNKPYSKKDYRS

[5] = molecular target: Voltage-gated potassium channel subunit beta-2 (Rattus norvegicus) (UniProt P62483); test: enhancers of rat Kvbeta2 NADPH turnover – biochemical, NADPH fluorescence, primary screen (AID 623;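 active = NADPH fluorescence slope more negative than the mean of all samples by about 3 SD, 99.7% confidence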;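 also: fluorescence intensity change per second fitted from 20 to 320 s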); conditions: Recombinant KvBeta, NADPH fluorescence decrease slope, 10 min; at 10 µM; stronger effect = lower value
[6] = molecular target: Muscarinic acetylcholine receptor M4 (Homo sapiens) (UniProt P08173); test: M4-linked GIRK flux change, two-sided – cell-based, HEK293 M4/GIRK, thallium flux, BTC-AM, M4 allosteric agonist project, primary screen (AID 625;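 active = fluorescence slope after compound addition differing from the mean of all tested samples at 99.7% confidence, mostly higher but some lower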;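 also: thallium influx through GIRK channels coupled to M4 in HEK293 cells with BTC-AM dye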); conditions: at 10 µM, actives lie on both sides
Muscarinic acetylcholine receptor M4 (Homo sapiens), sequence (P08173 whole entry, looked up): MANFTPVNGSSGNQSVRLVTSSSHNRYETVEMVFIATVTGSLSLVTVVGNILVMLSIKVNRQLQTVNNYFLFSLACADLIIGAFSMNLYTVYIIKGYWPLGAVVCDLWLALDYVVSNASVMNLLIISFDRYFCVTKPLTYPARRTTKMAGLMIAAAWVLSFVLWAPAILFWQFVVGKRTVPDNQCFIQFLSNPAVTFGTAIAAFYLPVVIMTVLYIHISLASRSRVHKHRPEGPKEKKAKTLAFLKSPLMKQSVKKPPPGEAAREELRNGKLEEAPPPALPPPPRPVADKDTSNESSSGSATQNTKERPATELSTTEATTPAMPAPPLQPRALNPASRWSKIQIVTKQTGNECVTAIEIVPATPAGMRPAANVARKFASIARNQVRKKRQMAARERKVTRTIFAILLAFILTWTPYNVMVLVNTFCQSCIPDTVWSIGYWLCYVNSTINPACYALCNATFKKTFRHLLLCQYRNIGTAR
Procedure, shortened: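 Material: M4/GIRK1/GIRK2 stable HEK293 cell line. Medium: pH 7.3 thallium assay buffer. Dosing: single compound concentration, 10 µM final. Schedule: 1 h dye loading, 2 min kinetic read. Measured by: kinetic fluorescence with BTC-AM dye. Read-out: post-addition slope, 15–24 s, of baseline-normalized fluorescence. Benchmarks: carbachol and DMSO controls.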

[7] = blockers of RIG-like receptor reporter activation – cell-based, Sendai virus stimulus, luciferase, 10K MLSCN set, TLR/RLR signaling modifier project, primary screen (AID 602276); conditions: HEK293 RL24 IRF3 luciferase reporter, at 10 µM, stronger effect = higher value;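 also: firefly luciferase from ISG56 promoter only with Renilla not read in this screen; 0% = Sendai virus plus DMSO and 100% = medium plus DMSO without virus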
[8] = TLR3 IRF3 reporter activation blockers – cell-based, poly I:C stimulus, luciferase, 10K MLSCN set, primary screen (AID 602277;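 active = inhibition of the reporter signal at or above 50%; inactive = inhibition below 50%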); conditions: HEK293-TLR3 RL24 IRF3 luciferase reporter, at 10 µM, stronger effect = higher value

Compound	cell count [1]	inhibition [1]	inhibition of aggregation [2]	nuclei count [2] [%]	inhibition [3]	nuclei count [3] [%]	fluorescence slope [4]	NADPH fluorescence slope [5]	fluorescence slope [6]	inhibition [7]	inhibition [8]
COC(=O)Cn1cnc2c(nnn2-c2ccc(C)cc2)c1=O	257	8.9% (inactive)	-6.9% (inactive)	100	-78.1% (inactive)	106	-0.287 (inactive)	-3.1e-05 (inactive)	0.00635 (inactive)	-7.22% (inactive)	1.35% (inactive)
O=C(NCc1ccco1)Nc1ccc2nsnc2c1	683	-6.1% (inactive)	-22.1% (inactive)	113	-138% (inactive)	119	-0.445 (inactive)	-2.6e-05 (inactive)	0.00612 (inactive)	-31.4% (inactive)	-83.7% (inactive)
CCOc1ccc(N2CC(C(=O)Nc3ccc(F)cc3F)CC2=O)cc1 (centres undefined)	847	10.1% (inactive)	7.4% (inactive)	92.8	-3.5% (inactive)	99.9	-0.587 (inactive)	2.2e-05 (inactive)	0.00677 (inactive)	6.56% (inactive)	26.2% (inactive)
Cc1cc(NC(=O)Cn2cnc3c2c(=O)n(C)c(=O)n3C)n(-c2ccccc2)n1	580	-38.9% (inactive)	1.1% (inactive)	99.2	22.7% (inactive)	68.4	-0.33 (inactive)	-8.3e-05 (inactive)	0.00675 (inactive)	13.4% (inactive)	17% (inactive)
O=C(O)c1cc(/C=N\O)ccc1OCc1ccccc1	697	-6.9% (inactive)	2.9% (inactive)	112	-30.9% (inactive)	104	-0.545 (inactive)	-1.3e-05 (inactive)	0.007 (inactive)	-0.244% (inactive)	11.6% (inactive)
CCC(=O)NC1(C(F)(F)F)C(=O)NC(C)=C1C#N (centres undefined)	382	3.6% (inactive)	11.2% (inactive)	98.2	-18.8% (inactive)	105	-0.445 (inactive)	4.4e-05 (inactive)	0.00561 (inactive)	14.9% (inactive)	25.3% (inactive)
CCCCCn1c(=O)[nH]c2cc(C(=O)NCCN3CCOCC3)ccc2c1=O	355	-1% (inactive)	18% (inactive)	104	-15.3% (inactive)	120	-0.323 (inactive)	-3.7e-05 (inactive)	0.00658 (inactive)	5.81% (inactive)	9.94% (inactive)
CC(C)(C)C1=C[C@@H](CO)C[C@@H](CO)C1	734	-3.5% (inactive)	-19.6% (inactive)	103	-25.8% (inactive)	138	-0.391 (inactive)	-0.000123 (inactive)	0.00843 (inactive)	10.7% (inactive)	23.8% (inactive)
Cc1cc(-c2ccccc2)c2nncn2n1	304	0.9% (inactive)	-3% (inactive)	108	1.4% (inactive)	107	-0.492 (inactive)	-1.4e-05 (inactive)	0.00457 (inactive)	18.1% (inactive)	15.3% (inactive)
CC(C)(C)C(=O)Oc1cc(N)n(S(=O)(=O)c2ccccc2)n1	228	-0.3% (inactive)	-1.1% (inactive)	109	-24.6% (inactive)	129	-0.52 (inactive)	-5.6e-05 (inactive)	0.00539 (inactive)	-12% (inactive)	-7.53% (inactive)
OCc1nc2ccccc2n1CC(O)Cn1ccc2ccccc21 (centres undefined)	463	2.9% (inactive)	-7.1% (inactive)	98.2	-71.2% (inactive)	117	-0.577 (inactive)	-5e-05 (inactive)	0.00376 (inactive)	1.37% (inactive)	-8.82% (inactive)
O=C(CCn1c(=O)sc2ccccc21)Nc1cccnc1	572	-7.6% (inactive)	20.2% (inactive)	81.9	-11.2% (inactive)	110	-0.443 (inactive)	0.000131 (inactive)	0.00603 (inactive)	8.62% (inactive)	10.8% (inactive)
CCc1cc(-c2[nH]ncc2-c2ccc3c(c2)OCO3)c(O)cc1O	511	0.5% (inactive)	26% (inactive)	97.8	-11.5% (inactive)	111	-0.572 (inactive)	3.5e-05 (inactive)	0.00533 (inactive)	14% (inactive)	-66.6% (inactive)
CCOC(=O)CN1C2=NCCN2c2ccccc21	428	3.8% (inactive)	-1.1% (inactive)	76.3	-107% (inactive)	125	-0.605 (inactive)	-8.6e-06 (inactive)	0.00469 (inactive)	13.8% (inactive)	18.8% (inactive)
